Source: ChEMBL document CHEMBL3085721, “Nonhydrolyzable ATP analogues as selective inhibitors of human NPP1: a combined computational/experimental study” (J Med Chem, 2013)
Calls of active or inactive are those of the source. The calls are words filed in the database; no cut-off is given here.

What was measured:
[1] = biological target: T1, Ectonucleoside triphosphate diphosphohydrolase 3 (Homo sapiens) (UniProt O75355); test: Inhibition of human NTPDase3 assessed as amount of inorganic phosphate released using ATP as the substrate preincubated at 100 uM for 3 mins before substrate addition after 15 mins by malachite green reagent method
T1 sequence (whole entry): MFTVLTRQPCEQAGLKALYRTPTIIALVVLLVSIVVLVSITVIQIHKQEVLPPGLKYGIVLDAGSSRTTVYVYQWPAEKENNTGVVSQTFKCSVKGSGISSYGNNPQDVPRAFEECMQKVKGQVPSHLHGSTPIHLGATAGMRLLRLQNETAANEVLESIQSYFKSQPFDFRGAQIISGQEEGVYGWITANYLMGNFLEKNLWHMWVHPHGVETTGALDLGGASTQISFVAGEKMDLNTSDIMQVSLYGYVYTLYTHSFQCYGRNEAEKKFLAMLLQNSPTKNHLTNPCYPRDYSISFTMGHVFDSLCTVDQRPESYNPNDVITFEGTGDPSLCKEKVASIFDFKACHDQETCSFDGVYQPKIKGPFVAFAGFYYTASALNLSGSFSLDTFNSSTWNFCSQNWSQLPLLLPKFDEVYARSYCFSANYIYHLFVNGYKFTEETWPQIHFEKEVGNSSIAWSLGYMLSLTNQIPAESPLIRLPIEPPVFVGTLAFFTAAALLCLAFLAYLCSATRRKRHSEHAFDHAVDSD
Procedure, shortened: (§1)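 Crude extracts of COS-7 cells transiently transfected with human NTPDase1, -2, -3 or -8, preincubated 3 min at 37 °C in Tris-Ringer medium pH 7.4 with analogue (final 100 μM). Started with 100 μM ATP, stopped after 15 min with malachite green; released Pi read at 630 nm. ATP alone set as 100%. Mean ± SD of 3−6 experiments in triplicate.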

[2] = biological target: T2, Ectonucleotide pyrophosphatase/phosphodiesterase family member 1 (Homo sapiens, UniProt P22413); test: Mixed type inhibition of human NPP1 expressed in COS7 cells assessed as production of p-nitrophenol using pnp-TMP as the substrate preincubated for 3 mins before substrate addition measured after 15 mins by Dixon/Cornish Bowden method; assay type: cell-based, COS-7; conditions: read-out: Ki(app)
T2 sequence (P22413 whole entry): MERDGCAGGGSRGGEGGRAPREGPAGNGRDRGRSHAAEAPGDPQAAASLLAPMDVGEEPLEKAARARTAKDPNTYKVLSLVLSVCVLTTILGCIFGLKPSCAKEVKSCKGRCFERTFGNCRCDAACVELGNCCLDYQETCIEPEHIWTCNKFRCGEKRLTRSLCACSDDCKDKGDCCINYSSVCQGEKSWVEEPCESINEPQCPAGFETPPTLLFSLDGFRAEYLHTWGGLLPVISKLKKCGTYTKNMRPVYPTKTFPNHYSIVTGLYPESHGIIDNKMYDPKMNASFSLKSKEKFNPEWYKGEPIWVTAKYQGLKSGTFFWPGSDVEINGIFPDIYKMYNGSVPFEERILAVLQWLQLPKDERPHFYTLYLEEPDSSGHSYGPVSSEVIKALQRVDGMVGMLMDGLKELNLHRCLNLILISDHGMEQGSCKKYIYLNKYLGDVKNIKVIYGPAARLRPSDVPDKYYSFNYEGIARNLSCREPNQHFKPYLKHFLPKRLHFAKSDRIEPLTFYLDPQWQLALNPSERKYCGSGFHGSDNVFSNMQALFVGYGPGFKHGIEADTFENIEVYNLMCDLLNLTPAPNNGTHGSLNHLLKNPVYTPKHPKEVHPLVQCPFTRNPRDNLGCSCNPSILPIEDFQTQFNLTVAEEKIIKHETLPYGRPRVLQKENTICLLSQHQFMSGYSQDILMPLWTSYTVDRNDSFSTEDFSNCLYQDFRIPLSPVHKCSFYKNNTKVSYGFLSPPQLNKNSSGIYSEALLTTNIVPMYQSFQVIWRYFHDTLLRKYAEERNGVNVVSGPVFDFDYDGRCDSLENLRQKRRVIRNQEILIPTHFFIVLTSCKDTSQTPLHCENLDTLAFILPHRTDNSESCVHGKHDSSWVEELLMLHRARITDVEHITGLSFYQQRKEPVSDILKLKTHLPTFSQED
Procedure, shortened: (§2)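 Crude protein extract from COS-7 cells transiently transfected with human NPP1 (sonicated, debris cleared at 300g), preincubated 3 min at 37 °C with inhibitor (0, 25, 50, 100 μM) in 1 mM CaCl2, 140 mM NaCl, 5 mM KCl, 50 mM Tris pH 8.5. pnp-TMP (25, 50, 100 μM) added; p-nitrophenol read at 410 nm after 15 min. Ki,app and inhibition type from Dixon and Cornish-Bowden plots, three independent experiments.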

[3] = biological target: T3, Ectonucleotide pyrophosphatase/phosphodiesterase family member 1 (Homo sapiens) (UniProt P22413); test: Inhibition of human NPP1 expressed in COS7 cells assessed as production of p-nitrophenol using pnp-TMP as the substrate preincubated at 100 uM for 3 mins before substrate addition measured after 15 mins […]; assay type: cell-based; conditions: COS-7
T3 sequence (whole entry): T2 sequence (P22413 whole entry)
Procedure, shortened: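 Crude extracts of COS-7 cells transiently transfected with human NPP1 or NPP3, preincubated 3 min at 37 °C in 1 mM CaCl2, 140 mM NaCl, 5 mM KCl, 50 mM Tris pH 8.5 with analogue at 100 μM. Reaction started with 100 μM pnp-TMP; p-nitrophenol at 410 nm after 15 min. Activity without analogue set as 100%. Mean ± SD of 3−6 experiments in triplicate.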

[4] = biological target: T4, Ectonucleoside triphosphate diphosphohydrolase 8 (Homo sapiens) (UniProt Q5MY95); test: Inhibition of human NTPDase8 assessed as amount of inorganic phosphate released using ATP as the substrate preincubated at 100 uM for 3 mins before substrate addition after 15 mins by malachite green reagent method; procedure, shortened: as §1
T4 sequence (whole entry): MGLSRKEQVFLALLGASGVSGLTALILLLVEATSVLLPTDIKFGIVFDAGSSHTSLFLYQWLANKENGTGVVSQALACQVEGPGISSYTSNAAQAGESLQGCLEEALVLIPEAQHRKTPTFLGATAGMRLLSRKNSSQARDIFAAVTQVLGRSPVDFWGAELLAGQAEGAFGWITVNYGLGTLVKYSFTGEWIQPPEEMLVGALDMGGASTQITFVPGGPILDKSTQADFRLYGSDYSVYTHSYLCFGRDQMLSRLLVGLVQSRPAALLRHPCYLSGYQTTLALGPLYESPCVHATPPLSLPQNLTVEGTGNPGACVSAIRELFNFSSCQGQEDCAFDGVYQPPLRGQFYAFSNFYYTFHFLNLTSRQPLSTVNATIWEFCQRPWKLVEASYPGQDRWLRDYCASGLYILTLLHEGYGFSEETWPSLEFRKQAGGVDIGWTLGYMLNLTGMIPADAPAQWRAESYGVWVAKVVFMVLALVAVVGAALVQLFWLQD

[5] = biological target: T3, Ectonucleotide pyrophosphatase/phosphodiesterase family member 1 (Homo sapiens); test: Competitive inhibition of human NPP1 expressed in COS7 cells assessed as production of p-nitrophenol using pnp-TMP as the substrate preincubated at 25 to 100 uM for 3 mins before substrate addition measured after 15 mins by Dixon/Cornish Bowden method; assay type: cell-based; conditions: COS-7; procedure, shortened: as §2
[6] = biological target: T5, Ectonucleoside triphosphate diphosphohydrolase 1 (Homo sapiens) (UniProt P49961); test: Inhibition of human NTPDase1 assessed as amount of inorganic phosphate released using ATP as the substrate preincubated at 100 uM for 3 mins before substrate addition after 15 mins by malachite green reagent method; procedure, shortened: as §1
T5 sequence (whole entry): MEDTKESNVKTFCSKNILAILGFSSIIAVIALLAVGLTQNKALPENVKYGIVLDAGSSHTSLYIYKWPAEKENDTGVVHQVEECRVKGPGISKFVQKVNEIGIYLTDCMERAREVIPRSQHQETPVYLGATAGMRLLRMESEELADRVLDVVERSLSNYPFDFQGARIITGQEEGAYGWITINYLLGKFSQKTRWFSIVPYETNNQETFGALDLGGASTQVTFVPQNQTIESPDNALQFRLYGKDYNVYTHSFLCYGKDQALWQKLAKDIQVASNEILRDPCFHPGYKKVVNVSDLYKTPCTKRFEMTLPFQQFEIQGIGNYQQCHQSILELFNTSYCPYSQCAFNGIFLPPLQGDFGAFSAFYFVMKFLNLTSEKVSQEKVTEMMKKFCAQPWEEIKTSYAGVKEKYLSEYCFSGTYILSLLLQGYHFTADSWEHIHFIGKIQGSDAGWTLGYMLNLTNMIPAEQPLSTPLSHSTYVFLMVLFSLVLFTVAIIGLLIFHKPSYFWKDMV

inhibition [1]: 50%
Ki [2]: 18 µM
inhibition [3]: 90%
inhibition [4]: 30%
inhibition [5]: Active
inhibition [6]: 50%
Compound: B[P@@](=O)(OC[C@H]1O[C@@H](n2cnc3c(N)ncnc32)[C@H](O)[C@@H]1O)OP(=O)(O)C(Cl)(Cl)P(=O)(O)O
